According to ChEMBL document CHEMBL5661979, “Pharmacological inhibition of BMK1 suppresses tumor growth through promyelocytic leukemia protein” (Cancer Cell, 2010):

Experiments:
[1] = molecular target: T1, Phosphatidylinositol 5-phosphate 4-kinase type-2 alpha (Homo sapiens, UniProt P48426); assay: Inhibition of PIP5K2A in human HeLa cells lysate pre incubated for 15 mins followed by ADP acyl phosphate probe addition and measured after 10 mins by LC-MS/MS analysis; assay type: subcellular
T1 sequence (P48426 whole entry): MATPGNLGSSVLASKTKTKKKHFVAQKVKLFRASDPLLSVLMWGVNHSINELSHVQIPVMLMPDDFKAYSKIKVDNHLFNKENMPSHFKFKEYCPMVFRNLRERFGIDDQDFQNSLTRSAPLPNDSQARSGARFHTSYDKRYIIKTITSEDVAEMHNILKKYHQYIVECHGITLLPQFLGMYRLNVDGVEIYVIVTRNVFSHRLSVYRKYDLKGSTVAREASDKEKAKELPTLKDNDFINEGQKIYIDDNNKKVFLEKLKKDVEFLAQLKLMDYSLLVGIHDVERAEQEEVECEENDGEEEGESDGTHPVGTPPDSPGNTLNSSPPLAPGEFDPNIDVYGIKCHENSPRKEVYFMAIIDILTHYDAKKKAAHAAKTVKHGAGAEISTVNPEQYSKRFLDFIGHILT

[2] = molecular target: Ribosomal protein S6 kinase alpha-5 (Homo sapiens, UniProt O75582); assay: Inhibition of MSK1 domain 1 in human HeLa cells lysate at 10 uM pre incubated for 15 mins followed by ADP acyl phosphate probe addition and measured after 10 mins by LC-MS/MS analysis relative to control; assay type: subcellular; conditions: time 25.0 min
[3] = molecular target: T2, STE20-related kinase adapter protein beta (Homo sapiens) (UniProt Q9C0K7); assay: Inhibition of ALS2CR2 in human HeLa cells lysate at 50 uM pre incubated for 15 mins followed by ADP acyl phosphate probe addition and measured after 10 mins by LC-MS/MS analysis relative to control; assay type: subcellular; conditions: time 25.0 min
T2 sequence (whole entry): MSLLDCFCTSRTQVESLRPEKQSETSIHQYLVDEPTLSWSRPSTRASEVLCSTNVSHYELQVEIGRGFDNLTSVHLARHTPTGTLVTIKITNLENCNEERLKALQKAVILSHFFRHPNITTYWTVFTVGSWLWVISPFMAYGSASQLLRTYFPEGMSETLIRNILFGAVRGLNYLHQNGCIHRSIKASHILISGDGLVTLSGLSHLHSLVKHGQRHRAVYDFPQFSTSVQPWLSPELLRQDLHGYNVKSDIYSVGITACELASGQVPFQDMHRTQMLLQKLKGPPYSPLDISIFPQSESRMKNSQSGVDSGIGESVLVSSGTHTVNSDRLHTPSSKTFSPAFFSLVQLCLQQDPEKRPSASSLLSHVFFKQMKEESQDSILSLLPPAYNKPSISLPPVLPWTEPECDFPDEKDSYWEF
Procedure, shortened: (§1)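 HeLa cell lysates (5 mg/mL total protein) were preincubated with inhibitor at 0, 0.8, 2, 10 or 50 μM for 15 min. ATP or ADP acylphosphate probe was then added (5 μM final) for 10 min, and reactions were stopped with urea. Up to four fragment ions per kinase probe-peptide were quantified by targeted MS. % inhibition was taken relative to untreated lysate. Run in duplicate.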

[4] = molecular target: Ribosomal protein S6 kinase alpha-3 (Homo sapiens, UniProt P51812); assay: Inhibition of RSK2 domain 2 in human HeLa cells lysate pre incubated for 15 mins followed by ATP acyl phosphate probe addition and measured after 10 mins by LC-MS/MS analysis; assay type: subcellular
[5] = Inhibition of CDK5/PRKX/PRKY in human HeLa cells lysate pre incubated for 15 mins followed by ADP acyl phosphate probe addition and measured after 10 mins by LC-MS/MS analysis; assay type: subcellular
Procedure, shortened: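 KiNativ profiling in HeLa lysate (5 mg/mL total protein). Lysate incubated 15 min with inhibitor at 50, 10, 2, 0.8 or 0 μM. ATP or ADP acylphosphate probe then added (5 μM final) and reacted 10 min. Reaction stopped with urea and analysed by targeted MS, using up to four fragment ions per kinase peptide-probe conjugate. % inhibition taken against untreated lysate. Run in duplicate.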

[6] = molecular target: RAC-alpha serine/threonine-protein kinase (Homo sapiens, UniProt P31749); assay: Inhibition of AKT1 in human HeLa cells lysate at 50 uM pre incubated for 15 mins followed by ATP acyl phosphate probe addition and measured after 10 mins by LC-MS/MS analysis relative to control; assay type: subcellular; conditions: time 25.0 min; procedure, shortened: as §1
[7] = Plasma concentration in C57Bl/6 mouse at 50 mg/kg, ip administered for 1 day and measured 8 hr post last dose by LC-MS/MS analysis; assay type: ADME, organism-based
[8] = molecular target: DNA-dependent protein kinase catalytic subunit (Homo sapiens, UniProt P78527); assay: Inhibition of PRKDC in human HeLa cells lysate at 50 uM pre incubated for 15 mins followed by ADP acyl phosphate probe addition and measured after 10 mins by LC-MS/MS analysis relative to control; assay type: subcellular; conditions: time 25.0 min
[9] = molecular target: Hepatocyte growth factor receptor (Homo sapiens, UniProt P08581); assay: Inhibition of MET in human HeLa cells lysate at 2 uM pre incubated for 15 mins followed by ATP acyl phosphate probe addition and measured after 10 mins by LC-MS/MS analysis relative to control; assay type: subcellular; conditions: time 25.0 min
[10] = molecular target: T3, Serine/threonine-protein kinase Chk1 (Homo sapiens) (UniProt O14757); assay: Inhibition of CHK1 in human HeLa cells lysate at 50 uM pre incubated for 15 mins followed by ATP acyl phosphate probe addition and measured after 10 mins by LC-MS/MS analysis relative to control; assay type: subcellular; conditions: time 25.0 min
T3 sequence (whole entry): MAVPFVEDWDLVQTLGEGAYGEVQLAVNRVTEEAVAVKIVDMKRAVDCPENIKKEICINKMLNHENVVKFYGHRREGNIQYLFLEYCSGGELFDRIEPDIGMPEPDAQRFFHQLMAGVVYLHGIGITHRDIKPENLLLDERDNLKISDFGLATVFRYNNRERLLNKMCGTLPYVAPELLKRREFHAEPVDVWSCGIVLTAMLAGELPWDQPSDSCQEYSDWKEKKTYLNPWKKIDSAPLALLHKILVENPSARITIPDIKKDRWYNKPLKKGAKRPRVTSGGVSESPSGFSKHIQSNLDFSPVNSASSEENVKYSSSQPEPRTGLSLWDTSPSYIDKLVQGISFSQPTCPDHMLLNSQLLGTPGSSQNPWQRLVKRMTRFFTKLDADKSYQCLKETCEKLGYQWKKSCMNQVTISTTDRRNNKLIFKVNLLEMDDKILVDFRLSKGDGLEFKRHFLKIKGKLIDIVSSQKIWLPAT

RAC-alpha serine/threonine-protein kinase, sequence (P31749 whole entry): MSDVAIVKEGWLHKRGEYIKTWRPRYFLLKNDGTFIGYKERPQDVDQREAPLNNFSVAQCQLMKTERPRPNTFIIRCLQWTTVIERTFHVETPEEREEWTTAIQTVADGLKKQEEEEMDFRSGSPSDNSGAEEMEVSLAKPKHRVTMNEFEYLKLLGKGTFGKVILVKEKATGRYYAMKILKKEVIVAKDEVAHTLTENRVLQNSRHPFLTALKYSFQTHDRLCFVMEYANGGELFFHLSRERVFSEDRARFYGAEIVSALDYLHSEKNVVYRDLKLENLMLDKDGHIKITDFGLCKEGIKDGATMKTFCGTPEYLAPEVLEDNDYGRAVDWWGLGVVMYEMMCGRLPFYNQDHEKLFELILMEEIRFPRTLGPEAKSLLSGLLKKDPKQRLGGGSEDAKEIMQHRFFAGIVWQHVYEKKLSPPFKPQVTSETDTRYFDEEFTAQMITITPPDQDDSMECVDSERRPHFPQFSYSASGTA
DNA-dependent protein kinase catalytic subunit, sequence (P78527 whole entry): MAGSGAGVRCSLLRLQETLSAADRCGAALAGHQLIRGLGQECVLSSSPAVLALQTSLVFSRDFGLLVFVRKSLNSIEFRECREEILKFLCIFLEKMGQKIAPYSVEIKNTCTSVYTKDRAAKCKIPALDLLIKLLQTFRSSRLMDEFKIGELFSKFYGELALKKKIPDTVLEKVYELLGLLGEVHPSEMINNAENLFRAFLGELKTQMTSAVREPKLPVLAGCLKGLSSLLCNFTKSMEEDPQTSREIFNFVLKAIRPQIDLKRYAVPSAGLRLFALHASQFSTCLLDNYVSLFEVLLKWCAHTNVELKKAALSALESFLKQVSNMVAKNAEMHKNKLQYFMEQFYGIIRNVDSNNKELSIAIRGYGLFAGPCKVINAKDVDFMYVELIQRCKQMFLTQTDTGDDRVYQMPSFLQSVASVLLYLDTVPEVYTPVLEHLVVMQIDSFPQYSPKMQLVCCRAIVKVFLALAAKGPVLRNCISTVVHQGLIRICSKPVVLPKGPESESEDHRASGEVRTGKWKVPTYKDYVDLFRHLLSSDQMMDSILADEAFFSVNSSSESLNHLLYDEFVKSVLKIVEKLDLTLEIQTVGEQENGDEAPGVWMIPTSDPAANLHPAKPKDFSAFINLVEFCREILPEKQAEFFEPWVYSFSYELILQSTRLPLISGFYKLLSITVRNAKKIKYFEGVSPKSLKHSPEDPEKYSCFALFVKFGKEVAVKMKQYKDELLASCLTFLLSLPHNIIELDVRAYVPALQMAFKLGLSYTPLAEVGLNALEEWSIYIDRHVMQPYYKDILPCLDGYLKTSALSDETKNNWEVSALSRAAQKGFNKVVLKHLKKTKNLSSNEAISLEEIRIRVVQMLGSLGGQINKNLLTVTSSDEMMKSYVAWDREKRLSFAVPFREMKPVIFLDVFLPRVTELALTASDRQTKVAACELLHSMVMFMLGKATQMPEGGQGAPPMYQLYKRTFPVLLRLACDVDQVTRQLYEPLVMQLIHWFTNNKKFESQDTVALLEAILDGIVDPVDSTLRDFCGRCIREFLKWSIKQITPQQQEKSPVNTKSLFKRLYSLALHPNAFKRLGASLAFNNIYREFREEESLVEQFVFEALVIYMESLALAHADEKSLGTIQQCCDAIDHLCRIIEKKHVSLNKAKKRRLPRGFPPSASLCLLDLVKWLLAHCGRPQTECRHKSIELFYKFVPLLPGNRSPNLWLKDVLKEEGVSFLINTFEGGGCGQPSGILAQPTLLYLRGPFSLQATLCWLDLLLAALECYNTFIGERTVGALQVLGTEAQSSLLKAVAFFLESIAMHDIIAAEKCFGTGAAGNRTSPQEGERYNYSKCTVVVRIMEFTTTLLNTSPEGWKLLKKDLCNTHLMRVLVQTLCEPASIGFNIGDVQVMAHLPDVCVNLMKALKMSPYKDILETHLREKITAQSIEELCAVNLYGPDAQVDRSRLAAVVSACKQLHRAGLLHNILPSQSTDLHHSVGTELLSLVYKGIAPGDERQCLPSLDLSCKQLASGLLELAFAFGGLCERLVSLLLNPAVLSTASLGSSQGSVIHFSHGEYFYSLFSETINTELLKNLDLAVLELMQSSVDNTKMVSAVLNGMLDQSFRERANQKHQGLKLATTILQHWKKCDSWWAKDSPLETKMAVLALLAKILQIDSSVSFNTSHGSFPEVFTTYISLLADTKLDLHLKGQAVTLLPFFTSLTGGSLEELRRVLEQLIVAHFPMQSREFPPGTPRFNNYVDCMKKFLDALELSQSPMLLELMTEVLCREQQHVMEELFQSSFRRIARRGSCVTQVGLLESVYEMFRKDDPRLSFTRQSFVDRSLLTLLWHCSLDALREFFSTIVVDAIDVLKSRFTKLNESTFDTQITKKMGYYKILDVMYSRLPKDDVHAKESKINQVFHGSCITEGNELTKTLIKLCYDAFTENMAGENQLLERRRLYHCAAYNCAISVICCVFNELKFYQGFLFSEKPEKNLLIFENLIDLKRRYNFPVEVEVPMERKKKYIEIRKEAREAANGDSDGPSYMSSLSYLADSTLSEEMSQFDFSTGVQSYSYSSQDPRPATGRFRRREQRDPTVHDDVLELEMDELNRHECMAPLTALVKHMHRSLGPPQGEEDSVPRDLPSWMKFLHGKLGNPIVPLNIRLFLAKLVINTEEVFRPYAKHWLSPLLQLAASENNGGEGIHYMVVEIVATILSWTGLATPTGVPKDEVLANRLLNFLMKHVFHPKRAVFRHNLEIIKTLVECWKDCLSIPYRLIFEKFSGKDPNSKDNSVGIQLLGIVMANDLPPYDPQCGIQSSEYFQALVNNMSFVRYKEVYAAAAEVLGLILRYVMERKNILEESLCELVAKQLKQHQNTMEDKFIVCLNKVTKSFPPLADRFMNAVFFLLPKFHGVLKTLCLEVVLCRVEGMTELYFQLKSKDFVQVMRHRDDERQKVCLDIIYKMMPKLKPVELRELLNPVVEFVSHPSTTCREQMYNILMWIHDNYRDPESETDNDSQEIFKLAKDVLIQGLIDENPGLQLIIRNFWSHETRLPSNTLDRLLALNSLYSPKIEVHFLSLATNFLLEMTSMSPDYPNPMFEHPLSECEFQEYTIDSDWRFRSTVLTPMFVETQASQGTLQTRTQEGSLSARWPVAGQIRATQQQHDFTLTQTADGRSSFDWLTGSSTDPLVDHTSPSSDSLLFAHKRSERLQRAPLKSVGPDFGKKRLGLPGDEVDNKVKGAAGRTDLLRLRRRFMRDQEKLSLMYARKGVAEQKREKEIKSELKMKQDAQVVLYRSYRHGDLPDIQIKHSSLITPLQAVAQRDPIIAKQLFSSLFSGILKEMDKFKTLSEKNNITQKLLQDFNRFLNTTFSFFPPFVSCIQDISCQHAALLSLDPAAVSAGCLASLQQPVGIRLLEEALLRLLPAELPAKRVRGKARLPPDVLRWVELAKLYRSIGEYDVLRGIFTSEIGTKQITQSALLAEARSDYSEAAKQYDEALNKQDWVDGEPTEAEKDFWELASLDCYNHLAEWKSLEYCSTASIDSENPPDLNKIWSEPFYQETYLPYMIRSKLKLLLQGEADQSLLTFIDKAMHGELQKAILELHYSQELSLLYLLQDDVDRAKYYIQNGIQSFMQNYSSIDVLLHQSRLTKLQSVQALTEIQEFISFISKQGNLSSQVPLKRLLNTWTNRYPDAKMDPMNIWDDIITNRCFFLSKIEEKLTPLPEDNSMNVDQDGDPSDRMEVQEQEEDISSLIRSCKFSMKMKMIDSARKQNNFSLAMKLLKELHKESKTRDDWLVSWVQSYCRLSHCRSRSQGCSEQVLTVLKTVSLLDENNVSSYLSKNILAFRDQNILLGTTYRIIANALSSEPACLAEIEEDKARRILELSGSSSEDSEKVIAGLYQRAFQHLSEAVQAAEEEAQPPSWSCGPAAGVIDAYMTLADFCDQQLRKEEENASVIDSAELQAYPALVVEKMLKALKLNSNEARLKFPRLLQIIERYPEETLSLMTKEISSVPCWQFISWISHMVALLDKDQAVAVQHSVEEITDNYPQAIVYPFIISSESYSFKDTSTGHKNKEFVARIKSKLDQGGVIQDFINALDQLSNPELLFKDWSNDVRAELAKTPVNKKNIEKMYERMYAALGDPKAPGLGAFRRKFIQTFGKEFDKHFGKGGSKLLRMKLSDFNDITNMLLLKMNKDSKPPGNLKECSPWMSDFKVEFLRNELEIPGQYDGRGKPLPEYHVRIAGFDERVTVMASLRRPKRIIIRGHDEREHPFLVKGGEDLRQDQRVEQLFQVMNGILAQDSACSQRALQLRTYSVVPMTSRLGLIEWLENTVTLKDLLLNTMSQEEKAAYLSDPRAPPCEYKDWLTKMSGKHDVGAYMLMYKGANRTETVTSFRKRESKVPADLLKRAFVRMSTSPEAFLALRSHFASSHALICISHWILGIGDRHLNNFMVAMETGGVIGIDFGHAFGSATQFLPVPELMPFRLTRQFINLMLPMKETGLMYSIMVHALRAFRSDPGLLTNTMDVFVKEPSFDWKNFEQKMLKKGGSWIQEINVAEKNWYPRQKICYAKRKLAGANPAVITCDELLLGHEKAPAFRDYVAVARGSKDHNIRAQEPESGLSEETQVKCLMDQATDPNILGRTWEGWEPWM

Molecule `CCOc1cc(N2CCC(O)CC2)ccc1Nc1ncc2c(n1)N(C)c1ccccc1C(=O)N2C` has an IC50 [1] greater than 50 µM, an inhibition [2] of -7.3% and an inhibition [3] of 12.7%. For the same molecule, the IC50 [4] was 49 µM, the IC50 [5] was greater than 50 µM and the inhibition [6] was 15.4%. For the same molecule, the concentration at 24 h [7] was 10.2 µM, the inhibition [8] was 2.9% and the inhibition [9] was 38%. It also gave an inhibition [10] of -0.4%.
